The values that follow come from ChEMBL document CHEMBL1124927, “Synthesis and structure-activity relationships of new 7-[3-(fluoromethyl)piperazinyl]- and -(fluorohomopiperazinyl)quinolone antibacterials” (1990).

In brackets after ≈: the same amount, converted by molar mass. Bounds are passed on as bounds.

The subject of assay [1] is Escherichia coli. Kind of assay: In vitro minimal inhibitory concentration against Escherichia coli #311 (Ec(B)). The class given is functional. The procedure, abridged:
(§1)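 Agar dilution: two-fold serial drug dilutions in Mueller–Hinton agar; plates inoculated with 1–5 × 10⁴ CFU via Steers multiple inocula replicator; incubated 18 h at 35 °C. MIC = lowest concentration preventing macroscopic growth.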

Assay [2] has as its system Escherichia coli. Kind of assay: In vitro minimal inhibitory concentration against Escherichia coli ATCC 25922 (Ec(A)). The assay is classed as functional. The procedure, abridged: as §1
Assay [3] deals with Enterobacter cloacae. As to the kind of experiment: (§2) In vitro minimal inhibitory concentration against Enterobacter cloacae VGH-84-39 (Et(c)). The class given is functional.
Assay [4] relates to Morganella morganii. As to the kind of experiment: In vitro minimal inhibitory concentration against Morganella morganii CMC-84-39 (Mn). The assay is classed as functional. In outline: as §1
For assay [5], the system named is Pseudomonas aeruginosa. Kind of assay: In vitro minimal inhibitory concentration against Pseudomonas aeruginosa 12-4-4 (Pa). The assay is classed as functional. In outline: as §1
The subject of assay [6] is Staphylococcus aureus. As to the kind of experiment: In vitro minimal inhibitory concentration against Staphylococcus aureus ATCC 29213 (Sa(B)). The assay is classed as functional. In outline: as §1
Assay [7] relates to Staphylococcus aureus. Kind of assay: In vitro minimal inhibitory concentration against Staphylococcus aureus Smith (MP) (Sa(A)). The assay is classed as functional. In outline: as §1
In assay [8] the test system is Enterococcus faecalis. Kind of assay: In vitro minimal inhibitory concentration against Streptococcus faecalis UCI-85 (Sf(U)). The class given is functional. In outline: as §1
For assay [9], the system named is Enterococcus faecalis. As to the kind of experiment: In vitro minimal inhibitory concentration Streptococcus faecalis VGH-84 (Sf(V)). The class given is functional. The procedure, abridged:
as §1

Assay [10] deals with Escherichia coli. As to the kind of experiment: Median effective dose against female mice infected with Escherichia coli #311 after oral administration. The class given is functional. The procedure, abridged: (§3)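 CD-1 female mice (20 ± 2 g) infected ip with 0.5 mL standardized bacterial suspension (E. coli #311 in trypticase–soy broth; S. aureus Smith in 5% hog gastric mucin). Dosed 0.5 h post-infection, oral or subcutaneous, 2-fold dose increments in 0.5 mL 0.2% aqueous agar; five mice per dose. 7-day survival pooled from three tests; ED50 by probit analysis, 95% confidence limits.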

Assay [11] concerns Escherichia coli. Kind of assay: Median effective dose against female mice infected with Escherichia coli #311 after subcutaneous administration. The assay is classed as functional. Conditions: sc. In outline: as §3
Assay [12] has as its system Staphylococcus aureus. As to the kind of experiment: Median effective dose against female mice infected with Staphylococcus aureus Smith after oral administration. The class given is functional. The procedure, abridged: as §3
For assay [13], the system named is Staphylococcus aureus. As to the kind of experiment: Median effective dose against female mice infected with Staphylococcus aureus Smith after subcutaneous administration. The assay is classed as functional. Particulars: sc. In outline: as §3
Assay [14] is described as follows: Ratio of ED50 value of (po/sc) was determined for Staphylococcus aureus Smith. The assay is classed as functional. The procedure, abridged: (§4)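 Oral and subcutaneous ED50 values from ip-infected CD-1 female mice (treated 0.5 h post-infection, 2-fold doses in 0.2% aqueous agar, five mice/dose, 7-day survival, three pooled tests, probit analysis); ratio taken as po ED50 divided by sc ED50, as an index of absorption.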

Assay [15] is described as follows: Ratio of ED50 value of (po/sc) was determined for Escherichia coli #311. The assay is classed as functional. The procedure, abridged:
as §4

For assay [16], the system named is Escherichia coli. As to the kind of experiment: animal or person. Particulars: in Mus musculus, po.
In assay [17] the test system is Escherichia coli. As to the kind of experiment: animal or person. Conditions: in Mus musculus, sc.
For assay [18], the system named is Enterobacter cloacae. The assay is described as §2. The assay is classed as functional. In outline: as §1
This is another data set of the same source.

Take `O=C(O)c1cn(C2CC2)c2cc(N3CCCNCC3)c(F)cc2c1=O`: the MIC (usually the smallest concentration in the dilution series that meets the test's criterion for growth inhibition) in assay [1] is 0.03 µg/mL (≈ 0.0869 µM); in [2], 0.03 µg/mL (≈ 0.0869 µM); in [3], 0.03 µg/mL (≈ 0.0869 µM); in [4], 0.03 µg/mL (≈ 0.0869 µM); in [5], 1 µg/mL (≈ 2.9 µM); in assay [6], 2 µg/mL (≈ 5.79 µM). The figures for the MIC in assay [7], in assay [8] and in [9] were 0.25 µg/mL (≈ 0.724 µM), 2 µg/mL (≈ 5.79 µM) and 1 µg/mL (≈ 2.9 µM), respectively.
For the compound `CCn1cc(C(=O)O)c(=O)c2cc(F)c(N3CCNC(CO)C3)cc21.Cl` (stereo not given), the MIC in [1] was determined as 1 µg/mL; in assay [2], 2 µg/mL; in assay [3], 1 µg/mL; in assay [4] it was 0.5 µg/mL; in assay [5], 64 µg/mL; in assay [6] it was 32 µg/mL. Besides, the minimum inhibitory concentration (MIC) in assay [7] is 8 µg/mL; in assay [8], 16 µg/mL; in assay [9], 16 µg/mL.
Consider `CC1CN(c2cc3c(cc2F)c(=O)c(C(=O)O)cn3C2CC2)CCN1` (stereo not given), for which the ED50 (as a rule, the dose that gives a 50% effect, or the effect in half of the subjects) is 0.42 mg/kg in assay [10] (Escherichia coli, po); 0.09 mg/kg in assay [11]; 2.4 mg/kg in [12]; 0.61 mg/kg in assay [13]. Also, the MIC is at most 0.015 µg/mL in assay [1]; at most 0.015 µg/mL in [2]; 0.015 µg/mL (≈ 0.0434 µM) in assay [3]; 0.03 µg/mL (≈ 0.0869 µM) in [4]; 0.25 µg/mL (≈ 0.724 µM) in assay [5]; 0.5 µg/mL (≈ 1.45 µM) in [6]. For the same compound, the MIC in [7] came to 0.12 µg/mL (≈ 0.347 µM); in [8] it was 2 µg/mL (≈ 5.79 µM); in [9], 1 µg/mL (≈ 2.9 µM). Besides, the Ratio came out at 3.9 in assay [14] and 4.7 in assay [15].
As for `O=C(O)c1cn(C2CC2)c2cc(N3CCNCC(F)C3)c(F)cc2c1=O` (stereo not given), the MIC in [1] worked out at 0.03 µg/mL (≈ 0.0826 µM); in [2], 0.03 µg/mL (≈ 0.0826 µM); in assay [3], 0.06 µg/mL (≈ 0.165 µM); in [4] it was 0.06 µg/mL (≈ 0.165 µM); in [5], 2 µg/mL (≈ 5.5 µM); in assay [6] it was 1 µg/mL (≈ 2.75 µM). Moreover, the MIC in [7] came out at 0.25 µg/mL (≈ 0.688 µM); in assay [8], 4 µg/mL (≈ 11 µM); in [9], 4 µg/mL (≈ 11 µM).
For the compound `CCn1cc(C(=O)O)c(=O)c2cc(F)c(N3CCNC(CF)C3)cc21` (stereo not given), the ED50 in assay [10] amounted to 2.8 mg/kg; in assay [11], 3 mg/kg; in [12] it was 6 mg/kg; in assay [13], 2.6 mg/kg. For the same compound, the minimum inhibitory concentration (MIC) in [1] was at most 0.12 µg/mL; in assay [2] it was 0.12 µg/mL (≈ 0.342 µM); in assay [3], 0.12 µg/mL (≈ 0.342 µM); in assay [4], 0.12 µg/mL (≈ 0.342 µM); in assay [5] it was 32 µg/mL (≈ 91.1 µM); in assay [6], 0.25 µg/mL (≈ 0.712 µM). Also, the values for the minimal inhibitory concentration (MIC) in assay [7], in [8] and in assay [9] were at most 0.12 µg/mL, 4 µg/mL (≈ 11.4 µM) and 2 µg/mL (≈ 5.69 µM), respectively. In addition, the Ratio in [14] amounted to 2.3; in assay [15] it was 1.
As for `O=C(O)c1cn(C2CC2)c2cc(N3CCNCC3)c(F)cc2c1=O` [CIPROFLOXACIN], the minimal inhibitory concentration (MIC) in assay [1] was at most 0.015 µg/mL; in assay [2] it was at most 0.015 µg/mL; in assay [4], 0.015 µg/mL (≈ 0.0453 µM); in [6] it was 1 µg/mL (≈ 3.02 µM); in [7] it was 0.25 µg/mL (≈ 0.754 µM); in [8] it was 1 µg/mL (≈ 3.02 µM). Further, in assay [9], the MIC was 1 µg/mL (≈ 3.02 µM). The ED50 in assay [12] amounted to 3.8 mg/kg; in assay [13], 0.69 mg/kg; in assay [16], 0.49 mg/kg; in assay [17], 0.07 mg/kg.
For the compound `O=C(O)c1cn(C2CC2)c2cc(N3CCNCC(O)C3)c(F)cc2c1=O` (stereo not given), the minimum inhibitory concentration (MIC) worked out at 0.5 µg/mL (≈ 1.38 µM) in [1]; 0.25 µg/mL (≈ 0.692 µM) in assay [2]; 0.25 µg/mL (≈ 0.692 µM) in assay [3]; 0.12 µg/mL (≈ 0.332 µM) in assay [4]; 2 µg/mL (≈ 5.53 µM) in assay [5]; 16 µg/mL (≈ 44.3 µM) in [6]. For the same compound, the minimal inhibitory concentration (MIC) in [7] was determined as 4 µg/mL (≈ 11.1 µM); in assay [8] it was 16 µg/mL (≈ 44.3 µM); in assay [9], 16 µg/mL (≈ 44.3 µM).
On to `CCn1cc(C(=O)O)c(=O)c2cc(F)c(N3CCNC(C(F)F)C3)c(F)c21` (stereo not given), for which the MIC in [1] turned out to be 0.5 µg/mL (≈ 1.29 µM); in assay [2] it was 0.5 µg/mL (≈ 1.29 µM); in assay [3], 1 µg/mL (≈ 2.58 µM); in assay [4], 1 µg/mL (≈ 2.58 µM); in assay [5], 32 µg/mL (≈ 82.6 µM); in assay [6], 0.25 µg/mL (≈ 0.645 µM). Moreover, the minimal inhibitory concentration (MIC) is 0.12 µg/mL (≈ 0.31 µM) in assay [7], 4 µg/mL (≈ 10.3 µM) in [8] and 4 µg/mL (≈ 10.3 µM) in [9].
For `O=C(O)c1cn(-c2ccc(F)cc2)c2cc(N3CCNC(CF)C3)c(F)cc2c1=O` (stereo not given), the MIC worked out at 0.25 µg/mL (≈ 0.599 µM) in assay [1]; 0.25 µg/mL (≈ 0.599 µM) in assay [2]; 0.25 µg/mL (≈ 0.599 µM) in [18]; 1 µg/mL (≈ 2.4 µM) in [4]; 8 µg/mL (≈ 19.2 µM) in [5]; 0.5 µg/mL (≈ 1.2 µM) in [6]. Moreover, the MIC was found to be 0.25 µg/mL (≈ 0.599 µM) in assay [7], 4 µg/mL (≈ 9.58 µM) in assay [8] and 4 µg/mL (≈ 9.58 µM) in assay [9].
Regarding `O=C(O)c1cn(C2CC2)c2cc(N3CCNC(CF)C3)c(F)cc2c1=O` (stereo not given), the 50% effective dose (ED50) in assay [10] (Escherichia coli, po) amounted to 1.2 mg/kg; in assay [11] it was 0.6 mg/kg; in [12] it was 2.8 mg/kg; in assay [13] it was 0.94 mg/kg. The minimum inhibitory concentration (MIC) in assay [1] was 0.03 µg/mL (≈ 0.0826 µM); in assay [2], 0.06 µg/mL (≈ 0.165 µM); in [3], 0.12 µg/mL (≈ 0.33 µM); in [4], 0.12 µg/mL (≈ 0.33 µM); in assay [5] it was 2 µg/mL (≈ 5.5 µM); in assay [6], 0.25 µg/mL (≈ 0.688 µM). Besides, the minimal inhibitory concentration (MIC) in [7] was 0.12 µg/mL (≈ 0.33 µM); in assay [8], 2 µg/mL (≈ 5.5 µM); in [9], 1 µg/mL (≈ 2.75 µM). The Ratio worked out at 3 in assay [14] and 2 in assay [15].
